Laboratory results taken from ChEMBL document CHEMBL1140196, “Synthesis and biological activities of some new fluorinated coumarins and 1-aza coumarins” (Eur J Med Chem, 2008).
The source made the active and inactive calls.

Experiments:
[1] = Acute toxicity in ip dosed albino mouse after 24 hrs; assay type: organism-based; settings: in vivo
Procedure, shortened: (§1)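 Groups of six albino mice (20–25 g), fasted overnight, dosed once orally or intraperitoneally at 100 to 1000 mg kg^-1 body weight. Observed for 24 h for mortality and signs of acute toxicity (altered motor activity, tremors, convulsion, sedation, lacrimation). LD50 cut-off set at the highest dose tested, 1000 mg kg^-1.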

[2] = Acute toxicity in po dosed albino mouse after 24 hrs; assay type: organism-based; settings: in vivo; procedure, shortened: as §1
Rattus norvegicus [3] = assay: Gastrointestinal toxicity in Wistar rat assessed as ulcerogenic effect at 400 mg/kg, po administered twice at 2 hrs interval after 4 hrs; assay type: organism-based; design: dose 400 mg/kg, route oral; settings: in vivo
Procedure, shortened: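 Male Wistar rats fasted 36 h, then given 400 mg/kg orally twice, 2 h apart. Animals killed 4 h later and the stomach examined for lesions; ulcer index recorded.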

Mus musculus = assay: Analgesic activity in albino mouse assessed as inhibition of acetic acid-induced writhing at 10 mg/kg, po; assay type: functional
Procedure, shortened: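 Acetic acid writhing test: 0.6% acetic acid at 0.1 ml/10 g given intraperitoneally to albino mice of both sexes (18–22 g). Compounds given orally at 10 mg/kg as a suspension in 5% carboxymethyl cellulose. Indomethacin 10 mg/kg was the reference under the same conditions.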

Rattus norvegicus [4] = assay: Antiinflammatory activity in Wistar rat assessed as inhibition of formalin-induced paw oedema volume at 100 mg/kg, po administered 30 mins before formalin challenge after 1 hr relative to control; assay type: functional
Procedure, shortened: (§2)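 Oral dosing at 100 mg/kg as a 2% CMC suspension, 30 min before injecting 3.5% formalin into the paw. Groups of six Wistar rats of either sex. Paw volume read by mercury-displacement plethysmograph at 0 h (right after formalin) and at 1, 2, 3, 4 and 5 h. Percent inhibition versus plain 2% CMC controls; SEM reported.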

Rattus norvegicus [5] = assay: Antiinflammatory activity in Wistar rat assessed as inhibition of formalin-induced paw oedema volume at 100 mg/kg, po administered 30 mins before formalin challenge after 2 hrs relative to control; assay type: functional; procedure, shortened: as §2
Rattus norvegicus [6] = assay: Antiinflammatory activity in Wistar rat assessed as inhibition of formalin-induced paw oedema volume at 100 mg/kg, po administered 30 mins before formalin challenge after 3 hrs relative to control; assay type: functional; procedure, shortened: as §2
Rattus norvegicus [7] = assay: Antiinflammatory activity in Wistar rat assessed as inhibition of formalin-induced paw oedema volume at 100 mg/kg, po administered 30 mins before formalin challenge after 4 hrs relative to control; assay type: functional; procedure, shortened: as §2
Rattus norvegicus [8] = assay: Antiinflammatory activity in Wistar rat assessed as inhibition of formalin-induced paw oedema volume at 100 mg/kg, po administered 30 mins before formalin challenge after 5 hrs relative to control; assay type: functional; procedure, shortened: as §2
Escherichia coli [9] = assay: Antibacterial activity against Escherichia coli at 100 ug/mL after 48 hrs by cup-plate method; assay type: functional
Escherichia coli [10] = assay: Antibacterial activity against Escherichia coli at 50 ug/mL after 48 hrs by cup-plate method; assay type: functional
Escherichia coli [11] = assay: Antibacterial activity against Escherichia coli at 25 ug/mL after 48 hrs by cup-plate method; assay type: functional
Bacillus [12] = assay: Antibacterial activity against […] at 100 ug/mL after 48 hrs by cup-plate method; assay type: functional
Bacillus [13] = assay: Antibacterial activity against […] at 50 ug/mL after 48 hrs by cup-plate method; assay type: functional
Bacillus [14] = assay: Antibacterial activity against […] at 25 ug/mL after 48 hrs by cup-plate method; assay type: functional
Aspergillus niger [15] = assay: Antifungal activity against Aspergillus niger at 100 ug/mL after 48 hrs by cup-plate method; assay type: functional
Aspergillus niger [16] = assay: Antifungal activity against Aspergillus niger at 50 ug/mL after 48 hrs by cup-plate method; assay type: functional
Aspergillus niger [17] = assay: Antifungal activity against Aspergillus niger at 25 ug/mL after 48 hrs by cup-plate method; assay type: functional
Macrophomina phaseolina [18] = assay: Antifungal activity against Rhizoctonia bataticola at 100 ug/mL after 48 hrs by cup-plate method; assay type: functional
Macrophomina phaseolina [19] = assay: Antifungal activity against Rhizoctonia bataticola at 50 ug/mL after 48 hrs by cup-plate method; assay type: functional
Macrophomina phaseolina [20] = assay: Antifungal activity against Rhizoctonia bataticola at 25 ug/mL after 48 hrs by cup-plate method; assay type: functional

| SMILES | LD50 at 24 h [1] | LD50 at 24 h [2] | UI (Rattus norvegicus [3]) | inhibition in vivo at 10 mg/kg (Mus musculus) | inhibition in vivo at 100 mg/kg (Rattus norvegicus [4]) | inhibition in vivo at 100 mg/kg (Rattus norvegicus [5]) | inhibition in vivo at 100 mg/kg (Rattus norvegicus [6]) | inhibition in vivo at 100 mg/kg (Rattus norvegicus [7]) | inhibition in vivo at 100 mg/kg (Rattus norvegicus [8]) | other results |
| --- | --- | --- | --- | --- | --- | --- | --- | --- | --- | --- |
| O=c1cc(COc2ccc(F)cc2)c2ccccc2[nH]1 | > 800 mg/kg | > 1000 mg/kg | 60.71 | 15.8% | 35% | 23% | 52% | 63% | 77% |  |
| Cc1cccc2c(CNc3ccc(F)cc3)cc(=O)[nH]c12 | > 700 mg/kg | > 1000 mg/kg | 55.35 | 67% | 23% | 28% | 6% | 73% | 85% |  |
| O=c1cc(COc2ccc(F)cc2)c2ccc(Cl)cc2[nH]1 | > 800 mg/kg | > 1000 mg/kg | 67.5 | 61.3% | 24% | 24% | 54% | 66% | 78% | inhibition at 100 µg/mL (Escherichia coli [9]): 78%; inhibition at 50 µg/mL (Escherichia coli [10]): 56%; inhibition at 25 µg/mL (Escherichia coli [11]): 34%; zone of inhibition at 25 µg/mL (Escherichia coli [11]; read-out: IZ): 72 mm; inhibition at 100 µg/mL (Bacillus [12]): 76%; inhibition at 50 µg/mL (Bacillus [13]): 40%; inhibition at 25 µg/mL (Bacillus [14]): 22%; zone of inhibition at 25 µg/mL (Bacillus [14]; read-out: IZ): 52 mm; inhibition at 100 µg/mL (Aspergillus niger [15]): 79%; inhibition at 50 µg/mL (Aspergillus niger [16]): 47%; inhibition at 25 µg/mL (Aspergillus niger [17]): 34%; zone of inhibition at 25 µg/mL (Aspergillus niger [17]; read-out: IZ): 68 mm; inhibition at 100 µg/mL (Macrophomina phaseolina [18]): 86%; inhibition at 50 µg/mL (Macrophomina phaseolina [19]): 72%; inhibition at 25 µg/mL (Macrophomina phaseolina [20]): 55% |
| O=c1cc(COc2ccc(F)cc2)c2ccc3ccccc3c2o1 | > 800 mg/kg | > 1000 mg/kg | 61.8 | 23.2% | 46% | 30% | 45% | 66% | 75% |  |
| Cc1ccc2oc(=O)cc(COc3ccc(F)cc3)c2c1 | > 700 mg/kg | > 1000 mg/kg | 57.29 | 72.7% | 40% | 36% | 48% | 64% | 76% |  |
| O=c1cc(CNc2ccc(F)cc2)c2c(ccc3ccccc32)o1 | > 800 mg/kg | > 1000 mg/kg | 64.93 | 10.5% | 63% | 35% | 53% | 60% | 77% |  |
| O=c1cc(CNc2ccc(F)cc2)c2ccc3ccccc3c2o1 | > 700 mg/kg | > 1000 mg/kg | 64.93 | 76.4% | 81% | 54% | 53% | 71% | 81% |  |
| O=c1cc(COc2ccc(Cl)cc2)c2cc(Cl)ccc2[nH]1 |  |  |  |  |  |  |  |  |  | inhibition at 100 µg/mL (Escherichia coli [9]): 50%; inhibition at 50 µg/mL (Escherichia coli [10]): 30%; Activity (Escherichia coli [11]): inactive; inhibition at 100 µg/mL (Bacillus [12]): 60%; inhibition at 50 µg/mL (Bacillus [13]): 31%; Activity (Bacillus [14]): inactive; inhibition at 100 µg/mL (Aspergillus niger [15]): 53%; inhibition at 50 µg/mL (Aspergillus niger [16]): 25%; Activity (Aspergillus niger [17]): inactive; inhibition at 100 µg/mL (Macrophomina phaseolina [18]): 55%; inhibition at 50 µg/mL (Macrophomina phaseolina [19]): 33%; zone of inhibition at 50 µg/mL (Macrophomina phaseolina [19]; read-out: IZ): 84 mm; Activity (Macrophomina phaseolina [20]): inactive |
